Source: PubChem
This is a sample that favours compounds with a hit; in the whole collection about 12% have one here.
ROMK primary – modulates human ROMK potassium channel activity | P48048 | Tet-inducible ROMK, thallium flux fluorescence; actives lie on both sides | B-score at 10 µM | actives 2% (n = 130,000);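 active = signal ratio slope over the read window, or its plate-corrected B-score, at least 3 SD from the plate mean, either direction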;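 note: B-score of the F/F0 ratio slope over 7 to 12 s after thallium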
Target sequence (P48048 whole entry, looked up): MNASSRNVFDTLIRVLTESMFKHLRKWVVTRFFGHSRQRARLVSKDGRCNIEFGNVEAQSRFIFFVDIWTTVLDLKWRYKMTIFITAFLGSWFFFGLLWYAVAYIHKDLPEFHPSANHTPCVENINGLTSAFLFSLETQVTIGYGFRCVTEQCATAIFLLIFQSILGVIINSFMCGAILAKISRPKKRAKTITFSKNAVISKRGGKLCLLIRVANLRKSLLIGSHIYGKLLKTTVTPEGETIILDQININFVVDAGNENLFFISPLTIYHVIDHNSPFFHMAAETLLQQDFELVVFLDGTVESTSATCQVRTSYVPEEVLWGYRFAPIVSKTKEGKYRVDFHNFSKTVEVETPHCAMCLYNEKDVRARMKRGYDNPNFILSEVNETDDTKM
WT yeast gro inh – growth inhibition of WT yeast, mitochondrial fusion screen | mitochondrial fusion phenotypic screen, WT strain | actives 2.1% (n = 190,000) | inhibition, % at 10 µM; in the data active = inhibition above about 58%; tested in S. cerevisiae
Cl transport mod – modulators of human KCC2 chloride dependent transport | actives 2.2% (n = 190,000) | Q9H2X9 | AID 1456 | B-score of Tl+ flux slope (higher = more flux/activation; lower = inhibition) at 10 µM | KCC2 cells, thallium flux FluoZin-2 fluorescence;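 active = thallium flux slope and its plate-corrected score both differing from the plate sample mean at a set confidence after two filtering rounds, in either direction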;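 note: slope of fluorescence scaled to starting intensity during 10 to 20 s after thallium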
Lmaj promast – Leishmania major promastigote growth inhibition | Leishmania major promastigotes, resazurin fluorescence viability | actives 9% (n = 200,000) | inhibition, % at 10 µM; in the data active = inhibition above about 50%;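 note: promastigotes grown with compound for 44 hours at 28 °C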
Diaphorase act – activates diaphorase or chemically reduces, flagging diaphorase assay artifacts. actives 0.005% (n = 190,000). Diaphorase/resazurin coupled assay, resorufin fluorescence, 16 min; stronger effect = higher value; 1 = vehicle wells, 0 = NADH-free wells. activation factor at 20 µM;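 active = diaphorase activity raised at least twofold by the compound at 20 µM; inactive = activation factor below 2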
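System – purified diaphorase enzyme from Clostridium kluyveri · Input – enzyme 0.07 U/mL final · Also added – final NADH 0.114 mM, resazurin 0.1 mM · Measured by – fluorescence of resorufin, 544 nm excitation, 590 nm emission · Timing – 16 min enzyme reaction, ambient temperature · Measure – resorufin increase flagging diaphorase activators or reducers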
Diaphorase inh – counter-screen for diaphorase-based assays: diaphorase inhibitors and chemical oxidizers | inhibition, % at 20 µM | actives 0.69% (n = 190,000) | AID 1217 | diaphorase resazurin-to-resorufin fluorescence, NADH, 16 min; bacterial (C. kluyveri) enzyme, not human;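 active = primary screen inhibition at 20 µM above a set limit, cut at about 50% in these data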
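Test system: bacterial diaphorase enzyme (C. kluyveri); Quantity: 0.14 U/mL diaphorase, enzyme working solution; Times: reaction incubation of 16 min at room temperature; Measured by: fluorescence of resorufin formed from resazurin, Ex 544/Em 590 nm; Benchmarks: positive control minus NADH, DMSO neutral control.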
ROMK hit retest – retested hit modulating human ROMK potassium channel; shares compounds with ROMK primary; ROMK thallium flux, fluorescence ratio; stronger effect = lower value; normalized thallium flux (F/F0 slope) at 10 µM; actives 54% (n = 3,000); AID 1917;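 active = Flux at 10 µM at least 3 SD below or above vehicle control mean in one or both replicates; inconclusive = no clear call, values can overlap the other calls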
Large screens that a line does not name were inactive (follow-up assays come after a bar, where shown).

Cc1cccc(OCCCCNCc2ccccc2)c1	ROMK primary -1.3, Lmaj promast 89 | ROMK hit retest 0.062
C/C(=N/NC(=O)C(C)n1nc(C)c([N+](=O)[O-])c1C)c1ccc(OCC(N)=O)cc1 (stereo not given)	none (no result: WT yeast gro inh, Lmaj promast, Diaphorase act, Diaphorase inh)
COc1cccc(NC(=O)COC(=O)CNS(=O)(=O)c2c(F)cccc2F)c1	none (no result: ROMK primary)
CCN(CC)C(=O)CSc1nc2ccccc2c(=O)n1CC1CCCCC1	none | ROMK hit retest 0.061
CN(c1ccccc1)S(=O)(=O)c1cccc(NC(=O)c2ccc3ncsc3c2)c1	none (no result: ROMK primary, WT yeast gro inh, Cl transport mod, Lmaj promast, Diaphorase act, Diaphorase inh) | ROMK hit retest 0.067
C=CCC1CCCC(=O)N2CC[C@H](O)C12 (stereo not given in full)	none
O=S(=O)(/C(=C/c1ccc(C(F)(F)F)cc1)c1nc2ccccc2[nH]1)c1ccccc1	ROMK primary -4.3, Lmaj promast 100 | ROMK hit retest 0.051
CCN1CCN(c2ccc(NC(=O)c3cccc(OCc4ccccc4)c3)cc2)CC1	none
Cc1ccccc1Cn1nc(C)c(NC(=O)/C=C/c2cnn(C)c2)c1C	ROMK primary 3.2 (no result: Cl transport mod) | ROMK hit retest inactive
COc1ccc(OCC(=O)Nc2ccccc2C(=O)N2CCOCC2)cc1	ROMK primary 3 | ROMK hit retest inactive
CC(C)(C)OC(=O)C(Cl)(C(=O)OC(C)(C)C)c1ccc2nnnn2n1	none | ROMK hit retest 0.0643
Cc1cc(Cl)n2c(nc3ccccc32)c1C#N	ROMK primary -5, Lmaj promast 100 | ROMK hit retest 0.036
COc1cc(NC(=O)C(C)C)ccc1NC(=O)c1ccco1	none (no result: ROMK primary, Cl transport mod)
O=C(CCCn1c(=O)[nH]c2ccccc2c1=O)N1CCN(c2ccccn2)CC1	none
O=[N+]([O-])c1ccc(N2CCN(C(=S)c3cccc([N+](=O)[O-])c3)CC2)cc1	ROMK primary -3.07 (no result: WT yeast gro inh, Lmaj promast, Diaphorase act, Diaphorase inh) | ROMK hit retest 0.0646
COCCNC(=S)NNC(=O)c1ccco1	none
COC(=O)CC1(c2ccc(OC)cc2)C(=O)c2ccccc2C1=O	none (no result: ROMK primary, WT yeast gro inh, Lmaj promast, Diaphorase act, Diaphorase inh)
O=C(NCc1cccnc1)/C(=C/c1ccc(-c2cccc(Cl)c2)o1)S(=O)(=O)c1ccccc1	ROMK primary -5.3, Lmaj promast 100 | ROMK hit retest 0.051
CCc1cccc(CC)c1NC(=O)CN1C2CCCC1CC(NC(=O)Nc1cccc(OC)c1)C2 (stereo not given)	ROMK primary -4 | ROMK hit retest inconclusive
Clc1ccc(OCCCNCc2ccccc2)c(Br)c1	ROMK primary -3, Lmaj promast 91 | ROMK hit retest 0.064
COc1ccc(N2CCN(CC(O)COc3ccc4c(c3)CCC4)CC2)cc1 (stereo not given)	ROMK primary -4.5, Lmaj promast 92 (no result: Cl transport mod) | ROMK hit retest 0.061
CC(=O)N1CC=C2C(C#N)=C(N)C(C#N)(C#N)C(CCc3ccccc3)C2C1 (stereo not given)	ROMK primary -2.7 | ROMK hit retest 0.062
Oc1ccccc1CN1CCCN(Cc2ccccc2O)C1	none (no result: ROMK primary)
CC1(C)CCc2cc(-c3ccnc(=S)[nH]3)ccc2O1	none (no result: ROMK primary, WT yeast gro inh, Cl transport mod, Lmaj promast, Diaphorase act, Diaphorase inh) | ROMK hit retest inactive
CCOC(=O)C1=C(C)NC(SC)=C(C#N)C1CC(C)C (stereo not given)	ROMK primary 2.5 (no result: WT yeast gro inh, Lmaj promast, Diaphorase act, Diaphorase inh) | ROMK hit retest inactive
NNC(=O)c1nn(-c2ccc(Cl)cc2)cc1O	none (no result: ROMK primary, WT yeast gro inh, Lmaj promast, Diaphorase act, Diaphorase inh)
O=C1CC(c2ccc(OCCCCCOc3ccc(C4CC(=O)NC4=O)cc3)cc2)C(=O)N1 (stereo not given)	ROMK primary -3.5 | ROMK hit retest 0.06
O=C(N1CCN(c2ccccn2)CC1)N1c2ccccc2Sc2ccccc21	ROMK primary 3.3, WT yeast gro inh 71.5 | ROMK hit retest inactive
CCc1ccc(-c2cc(C(F)(F)F)n3nc(C(=O)Nc4cnn(Cc5ccccc5C)c4)cc3n2)s1	none (no result: ROMK primary, Cl transport mod)
COCCNC(=S)Nc1ccc(Cl)c(Cl)c1	none
CCC(C(=O)Nc1nccs1)(C(F)(F)F)C(F)(F)F	none (no result: Cl transport mod) | ROMK hit retest inconclusive
COCCNC(=O)CN1C(=O)COc2ccc(Cl)cc21	none | ROMK hit retest inactive
Fc1ccc(COc2ccc(/C=N/n3cnnc3)cc2)cc1	none
NC(=O)C1CC(=O)N(c2ccc(OCc3ccc(Cl)cc3)cc2)C1 (stereo not given)	none
CSc1nc(-c2ccco2)nn1S(=O)(=O)c1ccccc1	none (no result: ROMK primary)
